Holding throughout (assay type): functional
Assay [1] concerns Streptococcus. Briefly: Antimicrobial activity against Streptococcus isolate by broth microdilution susceptibility assay. A general note: Broth dilution looks for growth in wells or tubes with falling amounts of substance.
The subject of assay [2] is Streptococcus pneumoniae. Put plainly: Antimicrobial activity against penicillin-resistant Streptococcus pneumoniae isolate by broth microdilution susceptibility assay. An outline of the steps: (§1)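 Broth microdilution susceptibility testing following established reference methods. MIC was taken as the lowest compound concentration giving complete inhibition of visible growth, with wells optically clear.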

Assay [3] concerns Staphylococcus aureus. Put plainly: Antimicrobial activity against methicillin-resistant Staphylococcus aureus isolate by broth microdilution susceptibility assay. An outline of the steps:
as §1

Assay [4] has as its system KM-20L2. Put plainly: Growth inhibition of human KM20L2 cells.
The test system of assay [5] is Staphylococcus aureus. Put plainly: Antimicrobial activity against Staphylococcus aureus ATCC 29213 by broth microdilution susceptibility assay. An outline of the steps: as §1
For assay [6], the system named is Enterobacter cloacae. Put plainly: Antimicrobial activity against Enterobacter cloacae ATCC 13047 by broth microdilution susceptibility assay.
The subject of assay [7] is MCF7. Put plainly: Growth inhibition of human MCF7 cells.
The test system of assay [8] is Neisseria gonorrhoeae. Put plainly: Antimicrobial activity against Neisseria gonorrhoeae ATCC 49226 by broth microdilution susceptibility assay.
Assay [9] deals with DU-145. Briefly: Growth inhibition of human DU145 cells.
Assay [10] deals with BXPC-3. Briefly: Growth inhibition of human BxPC3 cells.
The subject of assay [11] is Micrococcus luteus. Put plainly: Antimicrobial activity against Micrococcus luteus Presque Isle 456 by broth microdilution susceptibility assay.
Assay [12] relates to Stenotrophomonas maltophilia. Briefly: Antimicrobial activity against Stenotrophomonas maltophilia ATCC 13637 by broth microdilution susceptibility assay.
Assay [13] deals with Candida albicans. Briefly: Antimicrobial activity against Candida albicans ATCC 90028 by broth microdilution susceptibility assay.
Assay [14] has as its system NCI-H460. Briefly: Growth inhibition of human NCI-H460 cells.
For assay [15], the system named is Escherichia coli. Put plainly: Antimicrobial activity against Escherichia coli ATCC 25922 by broth microdilution susceptibility assay.
The subject of assay [16] is Streptococcus pneumoniae. Briefly: Antimicrobial activity against Streptococcus pneumoniae isolate by broth microdilution susceptibility assay.
For assay [17], the system named is Enterococcus faecalis. Briefly: Antimicrobial activity against Enterococcus faecalis ATCC 29212 isolate by broth microdilution susceptibility assay. An outline of the steps:
as §1

Assay [18] deals with Bacillus subtilis. Put plainly: Antimicrobial activity against Bacillus subtilis isolate by broth microdilution susceptibility assay.
The subject of assay [19] is SF-268. Briefly: Growth inhibition of human SF268 cells.
In assay [20] the test system is P388. Briefly: Growth inhibition of mouse P388 cells.
In assay [21] the test system is Streptococcus pneumoniae. Put plainly: Antimicrobial activity against Streptococcus pneumoniae ATCC 6303 by broth microdilution susceptibility assay.
For assay [22], the system named is Cryptococcus neoformans. Briefly: Antimicrobial activity against Cryptococcus neoformans ATCC 90112 by broth microdilution susceptibility assay.
Assay [23] has as its system Enterococcus faecalis. Briefly: Antimicrobial activity against vancomycin-resistant Enterococcus faecalis isolate by broth microdilution susceptibility assay. An outline of the steps: as §1

In brackets after ≈: the same amount, converted by molar mass.

The text below walks through data of ChEMBL document CHEMBL1159367, “Antineoplastic agents. 485. Isolation and structure of cribrostatin 6, a dark blue cancer cell growth inhibitor from the marine sponge Cribrochalina sp” (2003).

Broadly, the MIC is the lowest concentration that inhibits growth of the organism. A higher MIC goes with a less susceptible organism. By GI50 is commonly meant the concentration that inhibits growth by half. Lower therefore signals greater sensitivity of the cells. Regarding `CCOC1=C(C)C(=O)c2ccn3c(C)ncc3c2C1=O` [CRIBROSTATIN 6], the MIC was 16 µg/mL (≈ 59.2 µM) in assay [1]; 2 µg/mL (≈ 7.4 µM) in assay [2]; 16 µg/mL (≈ 59.2 µM) in assay [3]; 16 µg/mL (≈ 59.2 µM) in assay [5]; greater than 64 µg/mL in assay [6]; 0.0625 µg/mL (≈ 0.231 µM) in assay [8]. Further, the MIC in [11] was 16 µg/mL (≈ 59.2 µM); in assay [12] it was greater than 64 µg/mL; in assay [13], 64 µg/mL (≈ 237 µM); in [15], greater than 64 µg/mL; in [16] it was 1 µg/mL (≈ 3.7 µM); in assay [17] it was 32 µg/mL (≈ 118 µM). Further, the minimum inhibitory concentration (MIC) worked out at 2 µg/mL (≈ 7.4 µM) in [18], 0.5 µg/mL (≈ 1.85 µM) in assay [21], 2 µg/mL (≈ 7.4 µM) in [22] and 32 µg/mL (≈ 118 µM) in assay [23]. The 50% growth inhibitory concentration (GI50) is greater than 1 µg/mL in [4]; 0.21 µg/mL (≈ 0.777 µM) in assay [7]; 0.38 µg/mL (≈ 1.41 µM) in assay [9]; greater than 1 µg/mL in assay [10]; greater than 1 µg/mL in [14]; 0.24 µg/mL (≈ 0.888 µM) in [19]. Moreover, in assay [20], the 50% growth inhibitory concentration (GI50) was found to be 0.29 µg/mL (≈ 1.07 µM). In addition, in [20] (read-out: ED50 (the source's name)), the EC50 amounted to 0.3 µg/mL (≈ 1.11 µM).
